Results from ChEMBL document CHEMBL1255429, “Efflux pumps are involved in the defense of Gram-negative bacteria against the natural products isobavachalcone and diospyrone” (2010).
Converted amounts (≈) assume the structure as drawn. Residues, ends and D or L forms follow the SMILES beside them. *: point of attachment. βNA = c1ccc2cc(N*)ccc2c1

What was measured:
Type in all cases: functional
[1] = system: Escherichia coli; assay: Antimicrobial activity against Escherichia coli ATCC 10536 after 18 hrs by rapid INT colorimetric assay; conditions: ATCC 10536, 18 h
Method in brief: (§1)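 Strains precultured overnight on Mueller-Hinton agar. Sample dissolved in DMSO-MHB, twofold serial dilutions in MHB, inoculum 1.5 × 10^6 CFU/ml; final DMSO below 2.5%. Incubated 37°C 18 h, then 0.2 mg/ml INT added, 30 min at 37°C. MIC = lowest concentration preventing yellow-to-pink change (complete growth inhibition). DMSO-only wells as negative control.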

[2] = system: Escherichia coli; assay: Antimicrobial activity against Escherichia coli ATCC 8739 after 18 hrs by rapid INT colorimetric assay; conditions: ATCC 8739, 18 h
Method in brief: (§2)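 Strains precultured overnight on Mueller-Hinton agar. Samples dissolved in DMSO-MHB, serially diluted twofold in MHB, inoculum 1.5 × 10^6 CFU/ml in MHB added; 37°C, 18 h; final DMSO <2.5%. 0.2 mg/ml INT then added, 30 min at 37°C. MIC = lowest concentration preventing yellow-to-pink reduction, i.e. complete growth inhibition.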

[3] = system: Escherichia coli; assay: Antimicrobial activity against Escherichia coli AG100 after 18 hrs by rapid INT colorimetric assay; conditions: AG100, 18 h; method in brief: as §2
[4] = system: Escherichia coli; assay: Antimicrobial activity against Escherichia coli AG100A after 18 hrs by rapid INT colorimetric assay; method in brief: as §2
[5] = system: Escherichia coli; assay: Antimicrobial activity against tetracycline-resistant Escherichia coli AG100A after 18 hrs by rapid INT colorimetric assay; method in brief: as §2
[6] = system: Escherichia coli; assay: Antimicrobial activity against tetracycline-resistant Escherichia coli AG102 after 18 hrs by rapid INT colorimetric assay; conditions: AG102, 18 h; method in brief: as §2
[7] = system: Klebsiella aerogenes; assay: Antimicrobial activity against Enterobacter aerogenes ATCC 13048 after 18 hrs by rapid INT colorimetric assay; conditions: ATCC 13048, 18 h; method in brief: as §1
[8] = system: Klebsiella aerogenes; assay: Antimicrobial activity against Enterobacter aerogenes EA-CM64 after 18 hrs by rapid INT colorimetric assay; conditions: EA-CM64, 18 h; method in brief: as §2
[9] = system: Klebsiella aerogenes; assay: Antimicrobial activity against Enterobacter aerogenes EA289 after 18 hrs by rapid INT colorimetric assay; conditions: EA289, 18 h; method in brief: as §1
[10] = system: Klebsiella aerogenes; assay: Antimicrobial activity against Enterobacter aerogenes EA294 after 18 hrs by rapid INT colorimetric assay; conditions: EA294, 18 h; method in brief: as §2
[11] = system: Klebsiella aerogenes; assay: Antimicrobial activity against Enterobacter aerogenes EA298 after 18 hrs by rapid INT colorimetric assay; conditions: EA298, 18 h; method in brief: as §2
[12] = system: Klebsiella aerogenes; assay: Antimicrobial activity against Enterobacter aerogenes EA27 after 18 hrs by rapid INT colorimetric assay; conditions: EA27, 18 h; method in brief: as §1
[13] = system: Klebsiella aerogenes; assay: Antimicrobial activity against Enterobacter aerogenes EA3 after 18 hrs by rapid INT colorimetric assay; conditions: EA3, 18 h; method in brief: as §1
[14] = system: Klebsiella aerogenes; assay: Antimicrobial activity against Enterobacter aerogenes EA5 after 18 hrs by rapid INT colorimetric assay; conditions: EA5, 18 h; method in brief: as §1
[15] = system: Klebsiella pneumoniae; assay: Antimicrobial activity against Klebsiella pneumoniae ATCC 11296 after 18 hrs by rapid INT colorimetric assay; conditions: ATCC 11296, 18 h; method in brief: as §2
[16] = system: Klebsiella pneumoniae; assay: Antimicrobial activity against Klebsiella pneumoniae KP55 after 18 hrs by rapid INT colorimetric assay; conditions: KP55, 18 h; method in brief: as §1
[17] = system: Klebsiella pneumoniae; assay: Antimicrobial activity against Klebsiella pneumoniae KP63 after 18 hrs by rapid INT colorimetric assay; conditions: KP63, 18 h; method in brief: as §1
[18] = system: Pseudomonas aeruginosa; assay: Antimicrobial activity against Pseudomonas aeruginosa PAO1 after 18 hrs by rapid INT colorimetric assay; conditions: PAO1, 18 h; method in brief: as §2
[19] = system: Pseudomonas aeruginosa; assay: Antimicrobial activity against Pseudomonas aeruginosa PA124 after 18 hrs by rapid INT colorimetric assay; conditions: PA124, 18 h; method in brief: as §2
[20] = system: Enterobacter cloacae; assay: Antimicrobial activity against Enterobacter cloacae Ec07769 after 18 hrs by rapid INT colorimetric assay; conditions: Ec07769, 18 h; method in brief: as §1
[21] = system: Enterobacter cloacae; assay: Antimicrobial activity against Enterobacter cloacae Ec1194 after 18 hrs by rapid INT colorimetric assay; conditions: Ec1194, 18 h; method in brief: as §1
[22] = system: Escherichia coli; assay: Antimicrobial activity against Escherichia coli ATCC 10536 after 18 hrs by rapid INT colorimetric assay in presence of efflux pump inhibitor phenylalanine arginine beta-naphthylamide; conditions: ATCC 10536, 18 h
Method in brief: (§3)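 Broth microdilution MIC in Mueller-Hinton broth with PAßN at a final 20 μg/ml throughout. Twofold dilutions of sample from DMSO-MHB stock; inoculum 1.5 × 10^6 CFU/ml; 18 h at 37°C, final DMSO <2.5%. Growth read by INT (0.2 mg/ml, 30 min, 37°C). MIC taken as lowest concentration with no pink colour.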

[23] = system: Escherichia coli; assay: Antimicrobial activity against Escherichia coli ATCC 8739 after 18 hrs by rapid INT colorimetric assay in presence of efflux pump inhibitor phenylalanine arginine; conditions: ATCC 8739, 18 h; method in brief: as §3
[24] = system: Escherichia coli; assay: Antimicrobial activity against Escherichia coli AG100 after 18 hrs by rapid INT colorimetric assay in presence of efflux pump inhibitor phenylalanine arginine; conditions: AG100, 18 h
[25] = system: Escherichia coli; assay: Antimicrobial activity against Escherichia coli AG100A after 18 hrs by rapid INT colorimetric assay in presence of efflux pump inhibitor phenylalanine arginine
[26] = system: Escherichia coli; assay: Antimicrobial activity against tetracycline-resistant Escherichia coli AG100A after 18 hrs by rapid INT colorimetric assay in presence of efflux pump inhibitor phenylalanine arginine; method in brief: as §3
[27] = system: Escherichia coli; assay: Antimicrobial activity against tetracycline-resistant Escherichia coli AG102 after 18 hrs by rapid INT colorimetric assay in presence of efflux pump inhibitor phenylalanine arginine; conditions: AG102, 18 h; method in brief: as §3
[28] = system: Klebsiella aerogenes; assay: Antimicrobial activity against Enterobacter aerogenes ATCC 13048 after 18 hrs by rapid INT colorimetric assay in presence of efflux pump inhibitor phenylalanine arginine; conditions: ATCC 13048, 18 h
[29] = system: Klebsiella aerogenes; assay: Antimicrobial activity against Enterobacter aerogenes EA-CM64 after 18 hrs by rapid INT colorimetric assay in presence of efflux pump inhibitor phenylalanine arginine; conditions: EA-CM64, 18 h
[30] = system: Klebsiella aerogenes; assay: Antimicrobial activity against Enterobacter aerogenes EA289 after 18 hrs by rapid INT colorimetric assay in presence of efflux pump inhibitor phenylalanine arginine; conditions: EA289, 18 h
[31] = system: Klebsiella aerogenes; assay: Antimicrobial activity against Enterobacter aerogenes EA294 after 18 hrs by rapid INT colorimetric assay in presence of efflux pump inhibitor phenylalanine arginine; conditions: EA294, 18 h
[32] = system: Klebsiella aerogenes; assay: Antimicrobial activity against Enterobacter aerogenes EA298 after 18 hrs by rapid INT colorimetric assay in presence of efflux pump inhibitor phenylalanine arginine; conditions: EA298, 18 h
[33] = system: Klebsiella aerogenes; assay: Antimicrobial activity against Enterobacter aerogenes EA27 after 18 hrs by rapid INT colorimetric assay in presence of efflux pump inhibitor phenylalanine arginine; conditions: EA27, 18 h
[34] = system: Klebsiella aerogenes; assay: Antimicrobial activity against Enterobacter aerogenes EA3 after 18 hrs by rapid INT colorimetric assay in presence of efflux pump inhibitor phenylalanine arginine; conditions: EA3, 18 h
[35] = system: Klebsiella aerogenes; assay: Antimicrobial activity against Enterobacter aerogenes EA5 after 18 hrs by rapid INT colorimetric assay in presence of efflux pump inhibitor phenylalanine arginine; conditions: EA5, 18 h
[36] = system: Klebsiella pneumoniae; assay: Antimicrobial activity against Klebsiella pneumoniae ATCC 11296 after 18 hrs by rapid INT colorimetric assay in presence of efflux pump inhibitor phenylalanine arginine; conditions: ATCC 11296, 18 h
[37] = system: Klebsiella pneumoniae; assay: Antimicrobial activity against Klebsiella pneumoniae KP55 after 18 hrs by rapid INT colorimetric assay in presence of efflux pump inhibitor phenylalanine arginine; conditions: KP55, 18 h
[38] = system: Klebsiella pneumoniae; assay: Antimicrobial activity against Klebsiella pneumoniae KP63 after 18 hrs by rapid INT colorimetric assay in presence of efflux pump inhibitor phenylalanine arginine; conditions: KP63, 18 h
[39] = system: Pseudomonas aeruginosa; assay: Antimicrobial activity against Pseudomonas aeruginosa PAO1 after 18 hrs by rapid INT colorimetric assay in presence of efflux pump inhibitor phenylalanine arginine; conditions: PAO1, 18 h
[40] = system: Pseudomonas aeruginosa; assay: Antimicrobial activity against Pseudomonas aeruginosa PA124 after 18 hrs by rapid INT colorimetric assay in presence of efflux pump inhibitor phenylalanine arginine; conditions: PA124, 18 h
[41] = system: Enterobacter cloacae; assay: Antimicrobial activity against Enterobacter cloacae Ec07769 after 18 hrs by rapid INT colorimetric assay in presence of efflux pump inhibitor phenylalanine arginine; conditions: Ec07769, 18 h
[42] = system: Enterobacter cloacae; assay: Antimicrobial activity against Enterobacter cloacae Ec1194 after 18 hrs by rapid INT colorimetric assay in presence of efflux pump inhibitor phenylalanine arginine; conditions: Ec1194, 18 h; method in brief: as §3

## N=C(N)NCCC[C@H](NC(=O)[C@@H](N)Cc1ccccc1)C(=O)Nc1ccc2ccccc2c1 [PABETAN] (H-Phe-Arg-βNA)
[1]
  MIC: > 256 µg/mL
[2]
  MIC: > 256 µg/mL
[3]
  MIC: > 256 µg/mL
[4]
  MIC: 64 µg/mL (≈ 143 µM)
[5]
  MIC: > 256 µg/mL
[6]
  MIC: > 256 µg/mL
[7]
  MIC: > 256 µg/mL
[8]
  MIC: > 256 µg/mL
[9]
  MIC: > 256 µg/mL
[10]
  MIC: > 256 µg/mL
[11]
  MIC: > 256 µg/mL
[12]
  MIC: > 256 µg/mL
[13]
  MIC: > 256 µg/mL
[14]
  MIC: > 256 µg/mL
[15]
  MIC: 256 µg/mL (≈ 573 µM)
[16]
  MIC: > 256 µg/mL
[17]
  MIC: > 256 µg/mL
[18]
  MIC: > 256 µg/mL
[19]
  MIC: > 256 µg/mL
[20]
  MIC: > 256 µg/mL
[21]
  MIC: > 256 µg/mL

## CC(C)=CCc1c(O)ccc(C(=O)/C=C/c2ccc(O)cc2)c1O [ISOBAVACHALCONE]
[1]
  MIC: 128 µg/mL (≈ 395 µM)
[22]
  MIC: 2 µg/mL
[2]
  MIC: 256 µg/mL (≈ 789 µM)
[23]
  MIC: 8 µg/mL
[3]
  MIC: 64 µg/mL (≈ 197 µM)
[24]
  MIC: 0.5 µg/mL
[4]
  MIC: 16 µg/mL (≈ 49.3 µM)
[25]
  MIC: 0.25 µg/mL
[5]
  MIC: 64 µg/mL (≈ 197 µM)
[26]
  MIC: 8 µg/mL
[6]
  MIC: 64 µg/mL (≈ 197 µM)
[27]
  MIC: 8 µg/mL
[7]
  MIC: 256 µg/mL (≈ 789 µM)
[28]
  MIC: 16 µg/mL
[8]
  MIC: > 256 µg/mL
[29]
  MIC: 256 µg/mL
[9]
  MIC: 256 µg/mL (≈ 789 µM)
[30]
  MIC: 16 µg/mL
[10]
  MIC: 32 µg/mL (≈ 98.7 µM)
[31]
  MIC: 0.5 µg/mL
[11]
  MIC: 8 µg/mL (≈ 24.7 µM)
[32]
  MIC: 0.5 µg/mL
[12]
  MIC: 256 µg/mL (≈ 789 µM)
[33]
  MIC: 8 µg/mL
[13]
  MIC: 128 µg/mL (≈ 395 µM)
[34]
  MIC: 32 µg/mL
[14]
  MIC: 64 µg/mL (≈ 197 µM)
[35]
  MIC: 16 µg/mL
[15]
  MIC: 32 µg/mL (≈ 98.7 µM)
[36]
  MIC: 4 µg/mL
[16]
  MIC: 32 µg/mL (≈ 98.7 µM)
[37]
  MIC: 4 µg/mL
[17]
  MIC: 16 µg/mL (≈ 49.3 µM)
[38]
  MIC: 0.5 µg/mL
[18]
  MIC: 64 µg/mL (≈ 197 µM)
[39]
  MIC: 16 µg/mL
[19]
  MIC: 64 µg/mL (≈ 197 µM)
[40]
  MIC: 4 µg/mL
[20]
  MIC: 128 µg/mL (≈ 395 µM)
[41]
  MIC: 8 µg/mL
[21]
  MIC: 64 µg/mL (≈ 197 µM)
[42]
  MIC: 1 µg/mL
